Laboratory results reported in publication PMC3549632 (Biochemistry, 2012).
Like-named read-outs stand apart in the source and are kept apart here.

Legend:
[1] = target: T1, SULT1A1 (Homo sapiens, UniProt P50225); assay: Presteady state; type: binding; details: for koff: pH 7.4, 25 °C
[2] = target: T1, SULT1A1; type: binding
Summary of the method: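 Purified tag-cleaved human SULT1A1 in 5.0 mM MgCl2, 25 mM potassium phosphate pH 7.4, 0 or 125 μM PAP, 25 ± 2 °C. Ligand titrated from ethanol:water (1:1), final ethanol <0.5%. Intrinsic fluorescence quenching read at λex 290 nm. Triplicate titrations averaged, ΔI/ΔImax vs total ligand least-squares fit with a quadratic single-site-per-monomer model, giving apparent […].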

[3] = target: T1, SULT1A1; assay: SULT1A1 intrinsic hydrolysis of PAPS; type: biochemical; details: saturating 35S-PAPS (7.0 μM), MgCl2 5.0 mM, KPO4 25 mM, pH 7.4, 25 °C
[4] = pH 7.4, enzyme species PAPS·E (saturating PAPS)

T1 sequence (P50225 whole entry): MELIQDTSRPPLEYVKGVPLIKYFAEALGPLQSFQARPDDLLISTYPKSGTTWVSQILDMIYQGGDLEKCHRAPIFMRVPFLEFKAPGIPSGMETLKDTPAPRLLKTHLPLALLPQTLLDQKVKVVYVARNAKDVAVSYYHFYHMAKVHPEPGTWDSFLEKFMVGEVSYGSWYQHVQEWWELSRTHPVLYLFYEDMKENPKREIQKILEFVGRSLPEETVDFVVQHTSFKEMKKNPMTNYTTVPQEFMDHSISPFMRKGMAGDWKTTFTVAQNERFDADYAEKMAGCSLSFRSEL

| SMILES | Kd [1] [nM] | koff ([1]; pH 7.4, enzyme species E) [s⁻¹] | koff [1, 4] [s⁻¹] | effect of PAPS on binding on- and off-rate constants ([1]; saturating PAPS) | Kd [2] [nM] | fold decrease in apparent on-rate constant at saturating PAPS ([1]; E vs PAPS·E) [fold] | Kd ([1]; Kd (koff/kon), enzyme species E, calculated from rate constants) [nM] | effect of PAPS on off-rate constant ([1]; saturating PAPS) | Kd ([2]; Kd, enzyme species E (zero PAP, open form), pH 7.4, 25 °C) [nM] | Kd ([2]; Kd, enzyme species PAP·E (saturating PAP, 125 μM; closed form), pH 7.4, 25 °C) [nM] | kcat (app) for SULT1A1 hydrolysis of PAPS [3] [s⁻¹] |
| --- | --- | --- | --- | --- | --- | --- | --- | --- | --- | --- | --- |
| C[C@]12CC[C@@H]3c4ccc(O)cc4CC[C@H]3[C@@H]1CC[C@@H]2O [E2, estradiol] | 1300 | 1.6 | 1.9 | not significantly affected | 1700 |  |  |  |  |  |  |
| C[C@]12CC[C@@H]3c4ccc(O)cc4C[C@@H](CCCCCCCCC[S+]([O-])CCCC(F)(F)C(F)(F)F)[C@H]3[C@@H]1CC[C@@H]2O (stereo partly drawn) [fulvestrant, (7R,8R,9S,13S,14S,17S)-13-methyl-7-[9-(4,4,5,5,5-pentafluoropentyl-sulfinyl)nonyl]-6,7,8,9,11,12,14,15,16,17,-decahydrocyclopenta[α]phenanthrene-3,17-diol] |  | 1.8 | 1.7 |  |  | 26 | 270 | not affected | 280 | 6900 ± 900 |  |
| Nc1ncnc2c1ncn2[C@@H]1O[C@H](COP(=O)(O)OS(=O)(=O)O)[C@@H](OP(=O)(O)O)[C@H]1O [PAPS, 3′-phosphoadenosine 5′-phosphosulfate] |  |  |  |  |  |  |  |  |  |  | 0.000767 |
